Experimental data published in ChEMBL document CHEMBL5576109, “Hydantoin derivative dimers as broad-spectrum antimicrobial agents against ESKAPE pathogens with enhanced killing rate and stability” (RSC Med Chem, 2024).
In brackets after ≈: the same amount, converted by molar mass.

Legend:
Staphylococcus aureus [1] = assay: Antibacterial activity against Staphylococcus aureus ATCC 29213 assessed as reduction bacterial growth after 16 hrs by TECAN SPARK microplate reader analysis; assay type: functional
Summary of the method: (§1)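 Single colony grown overnight in 4 mL TSB at 37 °C, diluted 100-fold and grown to mid-log phase. Compounds 2-fold serially diluted in TSB and mixed 1:1 with bacteria in TSB (1 × 10^6 CFU/mL). Incubated 16 h at 37 °C, then A600 read. MIC taken as the lowest concentration giving complete growth inhibition.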

Acinetobacter baumannii = assay: Antibacterial activity against Acinetobacter baumannii ATCC 19606 assessed as reduction bacterial growth after 16 hrs by TECAN SPARK microplate reader analysis; assay type: functional; summary of the method: as §1
[2] = Hemolytic activity in mouse red blood cells assessed as hemolysis incubated for 1 hr by TECAN SPARK microplate reader analysis; assay type: toxicity, cell-based, Erythrocyte; details: red blood cells (erythrocytes)
Summary of the method: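 Mouse RBCs washed three times in 1× PBS by centrifugation (3500 rpm, 10 min) and made up as a 5% v/v suspension. Incubated with 2-fold serially diluted compound in PBS for 1 h at 37 °C, then centrifuged. Supernatant diluted in PBS and A540 read. % hemolysis calculated relative to 1% Triton X-100 (100%) and PBS (0%).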

Pseudomonas aeruginosa = assay: Antibacterial activity against Pseudomonas aeruginosa CMCC 10104 assessed as reduction bacterial growth after 16 hrs by TECAN SPARK microplate reader analysis; assay type: functional; summary of the method: as §1
Escherichia coli = assay: Antibacterial activity against Escherichia coli ATCC 25922 assessed as reduction bacterial growth after 16 hrs by TECAN SPARK microplate reader analysis; assay type: functional; summary of the method: as §1
Klebsiella pneumoniae = assay: Antibacterial activity against Klebsiella pneumoniae ATCC 10031 assessed as reduction bacterial growth after 16 hrs by TECAN SPARK microplate reader analysis; assay type: functional; summary of the method: as §1
Bacillus subtilis = assay: Antibacterial activity against Bacillus subtilis ATCC 6633 assessed as reduction bacterial growth after 16 hrs by TECAN SPARK microplate reader analysis; assay type: functional; summary of the method: as §1
Staphylococcus aureus [3] = assay: Antibacterial activity against methicillin-resistant Staphylococcus aureus ATCC 43300 assessed as reduction bacterial growth after 16 hrs by TECAN SPARK microplate reader analysis; assay type: functional
Summary of the method: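 Broth microdilution in TSB: single colony grown overnight at 37 °C, diluted 100-fold and grown to mid-log phase. 2-fold serial compound dilutions mixed 1:1 with bacteria at 1 × 10^6 CFU/mL, incubated 16 h at 37 °C, absorbance read at 600 nm. MIC taken as lowest concentration giving complete growth inhibition.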

Enterococcus faecalis = assay: Antibacterial activity against Enterococcus faecalis ATCC 29212 assessed as reduction bacterial growth after 16 hrs by TECAN SPARK microplate reader analysis; assay type: functional; summary of the method: as §1

Compound | MIC (Staphylococcus aureus [1]) [µg/mL] | MIC (Acinetobacter baumannii) [µg/mL] | HC50 at 1 h [2] [µg/mL] | MIC (Pseudomonas aeruginosa) [µg/mL] | MIC (Escherichia coli) [µg/mL] | MIC (Klebsiella pneumoniae) [µg/mL] | MIC (Bacillus subtilis) [µg/mL] | MIC (Staphylococcus aureus [3]) [µg/mL] | MIC (Enterococcus faecalis) [µg/mL]
CCCCCCN1C(=O)[C@H](CCCCN)N(Cc2ccc3cc(CN4C(=O)N(CCCCCC)C(=O)[C@@H]4CCCCN)ccc3c2)C1=O | 3.91 (≈ 5.9 µM) | 31.2 (≈ 47.1 µM) | 59.9 | 15.6 (≈ 23.6 µM) | 15.6 (≈ 23.6 µM) | 1.95 (≈ 2.94 µM) | 7.81 (≈ 11.8 µM) | 15.6 (≈ 23.6 µM) | 31.2 (≈ 47.1 µM)
CCCCCCCCCCCCN1C(=O)[C@H](CCCCN)N(Cc2ccc(-c3ccc(CN4C(=O)N(CCCCCCCCCCCC)C(=O)[C@@H]4CCCCN)cc3)cc2)C1=O | 250 (≈ 292 µM) |  |  |  | 250 (≈ 292 µM) |  |  |  | 
CCCCN1C(=O)[C@H](CCCCN)N(Cc2ccc(-c3ccc(CN4C(=O)N(CCCC)C(=O)[C@@H]4CCCCN)cc3)cc2)C1=O | 62.5 (≈ 98.8 µM) | 62.5 (≈ 98.8 µM) |  | 125 (≈ 198 µM) | 125 (≈ 198 µM) | 15.6 (≈ 24.7 µM) | 15.6 (≈ 24.7 µM) | 125 (≈ 198 µM) | 250 (≈ 395 µM)
CN[C@H](CC(C)C)C(=O)N[C@H]1C(=O)N[C@@H](CC(N)=O)C(=O)N[C@H]2C(=O)N[C@H]3C(=O)N[C@H](C(=O)N[C@H](C(=O)O)c4cc(O)cc(O)c4-c4cc3ccc4O)[C@H](O)c3ccc(c(Cl)c3)Oc3cc2cc(c3O[C@@H]2O[C@H](CO)[C@@H](O)[C@H](O)[C@H]2O[C@H]2C[C@](C)(N)[C@H](O)[C@H](C)O2)Oc2ccc(cc2Cl)[C@H]1O [VANCOMYCIN] | 1.95 (≈ 1.35 µM) |  |  |  | 125 (≈ 86.3 µM) |  |  |  | 
CCCCCCN1C(=O)[C@H](CCCCN)N(Cc2ccc(-c3ccc(CN4C(=O)N(CCCCCC)C(=O)[C@@H]4CCCCN)cc3)cc2)C1=O | 1.95 (≈ 2.83 µM) | 3.91 (≈ 5.68 µM) | 32.8 | 15.6 (≈ 22.7 µM) | 1.95 (≈ 2.83 µM) | 1.95 (≈ 2.83 µM) | 1.95 (≈ 2.83 µM) | 7.81 (≈ 11.3 µM) | 7.81 (≈ 11.3 µM)
CCCCCCN1C(=O)[C@H](CCCCN)N(Cc2ccc(Oc3ccc(CN4C(=O)N(CCCCCC)C(=O)[C@@H]4CCCCN)cc3)cc2)C1=O | 3.91 (≈ 5.55 µM) | 3.91 (≈ 5.55 µM) | 69 | 31.2 (≈ 44.3 µM) | 3.91 (≈ 5.55 µM) | 3.91 (≈ 5.55 µM) | 3.91 (≈ 5.55 µM) | 7.81 (≈ 11.1 µM) | 7.81 (≈ 11.1 µM)
NCCCC[C@H]1C(=O)N(C23C[C@H]4C[C@@H](C2)C[C@@H](C3)C4)C(=O)N1Cc1ccc(-c2ccc(CN3C(=O)N(C45C[C@H]6C[C@@H](C4)C[C@@H](C5)C6)C(=O)[C@@H]3CCCCN)cc2)cc1 | 1.95 (≈ 2.47 µM) | 15.6 (≈ 19.8 µM) | 33.6 | 250 (≈ 317 µM) | 62.5 (≈ 79.2 µM) | 7.81 (≈ 9.9 µM) | 7.81 (≈ 9.9 µM) | 125 (≈ 158 µM) | 7.81 (≈ 9.9 µM)
CCCCCCN1C(=O)[C@H](CCCCN)N(Cc2cccc(CN3C(=O)N(CCCCCC)C(=O)[C@@H]3CCCCN)c2)C1=O | 31.2 (≈ 51 µM) | 125 (≈ 204 µM) |  | 31.2 (≈ 51 µM) | 250 (≈ 408 µM) | 62.5 (≈ 102 µM) | 7.81 (≈ 12.7 µM) | 250 (≈ 408 µM) | 62.5 (≈ 102 µM)
CCCCCCN1C(=O)[C@H](CCCCN)N(Cc2ccc(/C=C/c3ccc(CN4C(=O)N(CCCCCC)C(=O)[C@@H]4CCCCN)cc3)cc2)C1=O | 3.91 (≈ 5.47 µM) | 15.6 (≈ 21.8 µM) | 43.5 | 15.6 (≈ 21.8 µM) | 31.2 (≈ 43.7 µM) | 3.91 (≈ 5.47 µM) | 7.81 (≈ 10.9 µM) | 31.2 (≈ 43.7 µM) | 7.81 (≈ 10.9 µM)
COLISTIN | 250 |  |  |  | 3.91 |  |  |  | 
CCCCCCN1C(=O)[C@H](CCCCNC(=N)N)N(Cc2cccc(-c3cccc(CN4C(=O)N(CCCCCC)C(=O)[C@@H]4CCCCNC(=N)N)c3)c2)C1=O | 1.95 (≈ 2.52 µM) | 15.6 (≈ 20.2 µM) | 73.7 | 15.6 (≈ 20.2 µM) | 7.81 (≈ 10.1 µM) | 3.91 (≈ 5.06 µM) | 3.91 (≈ 5.06 µM) | 7.81 (≈ 10.1 µM) | 7.81 (≈ 10.1 µM)
CCCCCCCN1C(=O)[C@H](CCCCN)N(Cc2ccc(-c3ccc(CN4C(=O)N(CCCCCCC)C(=O)[C@@H]4CCCCN)cc3)cc2)C1=O | 3.91 (≈ 5.45 µM) | 7.81 (≈ 10.9 µM) | 156 | 15.6 (≈ 21.8 µM) | 7.81 (≈ 10.9 µM) | 7.81 (≈ 10.9 µM) | 3.91 (≈ 5.45 µM) | 62.5 (≈ 87.2 µM) | 7.81 (≈ 10.9 µM)
CCCCCN1C(=O)[C@H](CCCCN)N(Cc2ccc(-c3ccc(CN4C(=O)N(CCCCC)C(=O)[C@@H]4CCCCN)cc3)cc2)C1=O | 7.81 (≈ 11.8 µM) | 15.6 (≈ 23.6 µM) | 135 | 62.5 (≈ 94.6 µM) | 7.81 (≈ 11.8 µM) | 62.5 (≈ 94.6 µM) | 7.81 (≈ 11.8 µM) | 15.6 (≈ 23.6 µM) | 31.2 (≈ 47.3 µM)
O=C(O)c1cn(C2CC2)c2cc(N3CCNCC3)c(F)cc2c1=O [CIPROFLOXACIN] | 0.39 (≈ 1.18 µM) |  |  |  |  |  |  |  | 
